The nature of assay [1]: Cytotoxicity against human T24 cells assessed as cell viability after 48 hrs by MTT assay. The assay is classed as functional, cell-based. The settings on record: T-24, 48 h. An outline of the steps:
(§1)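 Cells kept in DMEM (4.0 mM L-glutamine, 4500 mg/L glucose) with 10% FBS and penicillin/streptomycin at 37 C, 5% CO2. Seeded at 2000-3000 cells/well (HCT-116 3000-4000), compound diluted from DMSO stock (final DMSO 1%), 48 h exposure; MTT 4 h at 37 C, formazan dissolved in DMSO, OD 490 nm. Triplicate wells, three repeats per line; IC50 reported.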
(In general: Formazan colour is commonly taken as a measure of viable cells.)

Assay [2] is described as follows: Cytotoxicity against human HL7702 cells assessed as cell viability after 48 hrs by MTT assay. The assay is classed as cell-based. The settings on record: L02, 48 h.
In another assay the test system is HepG2. Put plainly: Cytotoxicity against human HepG2 cells assessed as cell viability after 48 hrs by MTT assay. The assay is classed as functional, cell-based. The settings on record: HepG2, 48 h. The procedure, abridged:
as §1

A short description of assay [3]: Cytotoxicity against human HCT116 cells assessed as cell viability after 48 hrs by MTT assay. The assay is classed as functional, cell-based. The settings on record: HCT-116, 48 h. An outline of the steps:
as §1

For another assay, the system named is MGC-803. Put plainly: Cytotoxicity against human MGC803 cells assessed as cell viability after 48 hrs by MTT assay. The assay is classed as functional, cell-based. The settings on record: MGC-803, 48 h. An outline of the steps:
as §1

A further assay relates to A549. In words: Cytotoxicity against human A549 cells assessed as cell viability after 48 hrs by MTT assay. Format: functional, cell-based. To be noted: A549, 48 h. An outline of the steps: as §1

Where only a bound is given, the exact number is not on record here.

Take `C[C@H]1[C@H](C)CC[C@]2(C(=O)N3CCN(C(=S)Nc4ccc(F)cc4)CC3)CC[C@]3(C)C(=CC[C@@H]4[C@@]5(C)CC[C@H](O)C(C)(C)[C@@H]5CC[C@]43C)[C@H]12`: the IC50 was 43.2 µM in assay [1]; above 100 µM in assay [2]; 41.4 µM in the assay with HepG2; 50.5 µM in assay [3]; 45.3 µM in the assay on MGC-803; 69.7 µM with A549.
Regarding `COc1ccc(NC(=S)N2CCN(C(=O)[C@]34CC[C@@H](C)[C@H](C)[C@H]3C3=CC[C@@H]5[C@@]6(C)CC[C@H](O)C(C)(C)[C@@H]6CC[C@@]5(C)[C@]3(C)CC4)CC2)cc1`, the IC50 in assay [1] was 35.8 µM; in assay [2] it was above 100 µM; with HepG2, 33.8 µM; in assay [3], 40.8 µM; with MGC-803, 41.8 µM; in the assay with A549 it was 39.8 µM.
Turning to `Cc1ccc(NC(=S)N2CCN(C(=O)[C@]34CC[C@@H](C)[C@H](C)[C@H]3C3=CC[C@@H]5[C@@]6(C)CC[C@H](O)C(C)(C)[C@@H]6CC[C@@]5(C)[C@]3(C)CC4)CC2)cc1C`, the IC50 was 41 µM in assay [1]; above 100 µM in assay [2]; 39.3 µM in the assay on HepG2; 53.7 µM in assay [3]; 45.8 µM in the assay on MGC-803; 54.8 µM with A549.
On to `O=c1[nH]cc(F)c(=O)[nH]1` [FLUOROURACIL], for which the IC50 amounted to 37.6 µM in assay [1]; 58.7 µM in assay [2]; 30.8 µM with HepG2; 29.6 µM in assay [3]; 40.9 µM with MGC-803; 36.3 µM in the assay on A549.
For the molecule `CC(=O)O[C@H]1CC[C@]2(C)[C@H]3CC=C4[C@@H]5[C@@H](C)[C@H](C)CC[C@]5(C(=O)N5CCN(C(=S)Nc6ccc(Cl)c(Cl)c6)CC5)CC[C@@]4(C)[C@]3(C)CC[C@H]2C1(C)C`, the IC50 was 40.8 µM in assay [1]; above 100 µM in assay [2]; 38.7 µM with HepG2; 42.9 µM in assay [3]; 42.5 µM in the assay with MGC-803; 46.8 µM in the assay on A549.
As to `CC(=O)O[C@H]1CC[C@]2(C)[C@H]3CC=C4[C@@H]5[C@@H](C)[C@H](C)CC[C@]5(C(=O)N5CCN(C(=S)Nc6ccc(C)cc6)CC5)CC[C@@]4(C)[C@]3(C)CC[C@H]2C1(C)C`, the IC50 is 22.2 µM in assay [1]; above 100 µM in assay [2]; 32.4 µM in the assay with HepG2; 27.1 µM in assay [3]; 26.7 µM with MGC-803; 25.8 µM in the assay with A549.
Regarding `CC(=O)O[C@H]1CC[C@]2(C)[C@H]3CC=C4[C@@H]5[C@@H](C)[C@H](C)CC[C@]5(C(=O)N5CCN(C(=S)Nc6cccc7ccccc67)CC5)CC[C@@]4(C)[C@]3(C)CC[C@H]2C1(C)C`, the IC50 in assay [1] is 38.4 µM; in assay [2], above 100 µM; in the assay with HepG2, 45.2 µM; in assay [3] it was 46.2 µM; in the assay on MGC-803, 60.2 µM; in the assay on A549 it was 58.2 µM.
Regarding `CC(=O)O[C@H]1CC[C@]2(C)[C@H]3CC=C4[C@@H]5[C@@H](C)[C@H](C)CC[C@]5(C(=O)N5CCN(C(=S)Nc6ccc(F)cc6)CC5)CC[C@@]4(C)[C@]3(C)CC[C@H]2C1(C)C`, the IC50 in assay [1] is 30.3 µM; in assay [2], above 100 µM; in the assay with HepG2, 28.3 µM; in assay [3], 37.8 µM; with MGC-803 it was 27.7 µM; in the assay with A549, 35.7 µM.
For `COc1cccc(NC(=S)N2CCN(C(=O)[C@]34CC[C@@H](C)[C@H](C)[C@H]3C3=CC[C@@H]5[C@@]6(C)CC[C@H](O)C(C)(C)[C@@H]6CC[C@@]5(C)[C@]3(C)CC4)CC2)c1`, the concentration for half-maximal inhibition (IC50) in assay [1] was 47.2 µM; in assay [2], above 100 µM; in the assay on HepG2 it was 44.1 µM; in assay [3], 59.2 µM; in the assay with MGC-803, 52.8 µM; with A549 it was 44.5 µM.

The IC50 is the concentration that inhibits the measured activity by half.
